Compound activity deposited in PubChem by Sanford-Burnham Center for Chemical Genomics.
Rows were chosen to be rich in hits. Some 1.1% of all compounds tested hit in one or more screens of this group.
G6PDH counter: counter-screen for G6PDH assay hits: L. mesenteroides G6PDH inhibition. Purified L. mesenteroides G6PDH, diaphorase/resazurin coupled fluorescence, 45 min. inhibition, % at 5 µM. 0.12% of 200,000 active. AID 1020; in the data active = inhibition above about 50%
PMI activator: increases human mannose-6-phosphate isomerase activity; purified human PMI, coupled resazurin fluorescence, 20 min; active compounds read high; 1 = vehicle control, 0 substrate-free wells; P34949; 0.005% of 190,000 active; activation factor at 20 µM; AID 1214;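 active = activation factor of 2 or more at 20 µM, relative to plate controls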
Target sequence (P34949 whole entry, looked up): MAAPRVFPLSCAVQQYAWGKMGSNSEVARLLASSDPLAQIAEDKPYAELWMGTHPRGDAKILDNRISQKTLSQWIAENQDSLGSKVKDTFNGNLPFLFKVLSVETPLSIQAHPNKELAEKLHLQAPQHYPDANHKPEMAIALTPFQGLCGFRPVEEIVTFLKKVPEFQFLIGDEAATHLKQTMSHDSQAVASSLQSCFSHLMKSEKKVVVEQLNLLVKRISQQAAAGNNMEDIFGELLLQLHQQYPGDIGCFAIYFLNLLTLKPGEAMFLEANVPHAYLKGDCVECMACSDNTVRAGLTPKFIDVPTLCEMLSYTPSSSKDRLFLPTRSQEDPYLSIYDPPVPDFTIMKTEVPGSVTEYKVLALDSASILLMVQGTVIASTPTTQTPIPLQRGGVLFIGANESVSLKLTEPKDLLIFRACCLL
Diaphorase inh: counter-screen for diaphorase-based assays: diaphorase inhibitors and chemical oxidizers; diaphorase resazurin-to-resorufin fluorescence, NADH, 16 min; bacterial (C. kluyveri) enzyme, not human; inhibition, % at 20 µM; 0.69% of 190,000 active; AID 1217;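 active = primary screen inhibition at 20 µM above a set limit, cut at about 50% in these data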;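 also: plate controls were DMSO with full reaction for no effect and wells lacking NADH for full effect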
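controls = No-NADH positive control and DMSO neutral control | system = Clostridium kluyveri diaphorase enzyme | timing = reaction incubation of 16 min at room temperature | signal = resorufin fluorescence 544/590 nm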
Diaph act CS: activates diaphorase or chemically reduces, flagging diaphorase assay artifacts; Diaphorase/resazurin coupled assay, resorufin fluorescence, 16 min; active compounds read high; 1 = vehicle wells, 0 = NADH-free wells; activation factor at 20 µM; 0.005% of 190,000 active; AID 1229;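 active = diaphorase activity raised at least twofold by the compound at 20 µM; inactive = activation factor below 2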
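System – purified diaphorase enzyme from Clostridium kluyveri · Input – enzyme 0.07 U/mL final · Also added – final NADH 0.114 mM, resazurin 0.1 mM · Measured by – fluorescence of resorufin, 544 nm excitation, 590 nm emission · Timing – 16 min enzyme reaction, ambient temperature · Measure – resorufin increase flagging diaphorase activators or reducers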
PMI act satM6P: PMI (human) activation, high substrate. P34949. coupled PMI enzyme assay, resazurin fluorescence, 20 min; active compounds read high; 1 = untreated enzyme, 0 = substrate-free blank. activation factor at 20 µM. 0.34% of 190,000 active;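 active = activation factor of 2 or more at 20 µM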
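test system = human PMI in coupled enzyme assay | medium = HEPES-buffered pH 7.4 with magnesium and detergent | also added = 1.0 mM mannose-6-phosphate substrate with 0.22 mM NADP+ | compound = 20 µM single dose | times = 20 min incubation at room temperature | measured by = resorufin fluorescence (Ex 544/Em 590 nm) from resazurin via diaphorase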
Numbers without * were called inactive; x = no result shown.

SMILES	G6PDH counter	PMI activator	Diaphorase inh	Diaph act CS	PMI act satM6P
CC(=O)n1cc([C@H]2C=C(C(=O)N3CCN(Cc4ccccc4)CC3)O[C@@H](OCc3ccc(CO)cc3)C2)c2ccccc21	19.6	1	51.6*	0.5	0.8
CC(Sc1nnc(-c2ccccc2)c(-c2ccccc2)n1)C(=O)Nc1ncc(Cl)cc1Cl (centres undefined)	-10.7	0.9	52.6*	0.5	1
Oc1c(CN2CCN(c3ccccn3)CC2)cc(Cl)c2cccnc12	-22.2	0.5	53.0*	0.5	0.4
CCOC(=O)C1=C(O)/C(=C\c2ccc(OC)c(OC)c2)N=C1C	-0.4	1	8.7	0.9	0.8
Cc1oc(-c2cccc3ccccc23)nc1CN1CCC[C@H]1CO	6.0	1	3.1	1	1
O=C(Nc1cccc(O)c1)c1ccc(Br)cc1	-2.5	0.9	9.8	0.9	0.9
COc1cc(C(=O)O/N=C2/C=C(C)C(=O)C=C2C)cc(OC)c1OC	21.2	0.7	26.9	0.7	0.5
CCn1c2ccccc2c2nc3cc(C(=O)O)ccc3nc21	16.3	0.9	59.7*	0.4	0.7
CCOc1cc(C=O)ccc1OCCCN1C(=O)NC(C)(C)C1=O	7.6	1.1	5.8	0.9	1
CC/C(=C/c1sc2ccccc2[n+]1CC)SC	-9.8	1.7	6.7	0.9	2*
Cc1cc(/C=C2\Sc3ccccc3N2C)cc(C)[n+]1CC1CCCO1 (centres undefined)	-3.7	1	4.2	1	0.9
S=c1cnc2ccccc2[nH]1	10.0	1.5	9.3	0.9	2.1*
COC(=O)c1ccc(S(=O)(=O)N2Cc3ccccc3C2)cc1	-9.7	1.1	-3.1	1	1.1
c1cc2cn[nH]c2cc1NC1CCCCCC1	32.9	0.4	72.2*	0.3	0.4
CC(=O)C1=C(c2ccc(Br)cc2)C(=O)c2ccccc2C1=O	39.4	0.2	61.9*	0.4	0.2
CCOC(=O)/C(=N\Nc1ccc(Br)cc1)N1CCN(c2ccccc2OC)CC1	0.2	1.8	7.4	0.9	2.4*
COc1ccccc1CNC(=O)c1nn(-c2ccc(C)cc2)c(=O)c2c1c1ccccc1n2C	2.0	0.8	9.5	0.9	0.9
CC(/C=N/n1c(-c2ccco2)n[nH]c1=S)=C\c1ccccc1	-11.4	0.8	50.1*	0.5	0.8
CCOC(=O)c1cc2c(=O)n3ccccc3nc2n(C(C)C)c1=NC(=O)c1c(-c2ccccc2Cl)noc1C	8.5	1	19.1	0.8	0.9
Nc1c(N2CCCC2)cc(Cl)c2nonc12	56.6*	0.5	61.7*	0.4	0.4
Cc1noc(NS(=O)(=O)c2ccc(NC(=O)CSc3nc4ccccc4[nH]3)cc2)c1C	0.5	1	9.8	0.9	1
Cc1cccc(C(=O)NNC(=O)c2ccccc2)c1	-1.4	0.9	15.1	0.8	1
C/C(=N\Nc1ccc([N+](=O)[O-])cc1)c1ccc(N)cc1	3.6	1.7	7.7	0.9	2.3*
COc1ccccc1C(=O)C1Nc2ccccc2-c2nnc(SC)nc2O1 (centres undefined)	5.1	1.7	25.7	0.7	2.5*
CC(C)CC(=O)Nc1ccc(-c2nnn(CC(=O)NCc3ccco3)n2)cc1	11.1	1	0.8	1	0.9
SMILES	G6PDH counter	PMI activator	Diaphorase inh	Diaph act CS	PMI act satM6P
Cc1ccc(S(=O)(=O)/N=C2/C=C(Sc3ncn[nH]3)C(=O)c3ccccc32)c(C)c1	36.9	0	69.0*	0.3	0.1
COc1ccccc1N/N=C/c1c(CO)cnc(C)c1O	-33.3	1.6	9.5	0.9	2.1*
CC(C)C(=O)NC(c1cccs1)c1cc([N+](=O)[O-])c2cccnc2c1O (centres undefined)	13.0	0.8	35.6	0.6	0.5
CSc1nc(NCc2ccco2)c2sc3nc(C(C)C)c4c(c3c2n1)CC(C)(C)OC4	5.0	0.9	86.2*	0.1	1
CC(=O)NS(=O)(=O)c1ccc(N=c2ssc3c2-c2ccc(C)cc2NC3(C)C)cc1	-4.5	1.1	22.2	0.8	0.9
CCCCOc1ccc(/C=C/C2=CC(C)(C)NC(=S)N2)cc1OCC	6.6	1.6	2.6	1	2*
COC(=O)C1=C(C)N(C)C(=S)NC1c1c(OC)ccc2ccccc12 (centres undefined)	3.1	1.3	30.2	0.7	1.4
CCOC(=O)CSc1ccc(-c2nc3ccccc3[nH]2)cn1	-6.2	0.9	11.2	0.9	0.9
COc1cc(C2c3c([nH]c(=O)[nH]c3=O)Nc3ccc4ccccc4c32)cc(OC)c1OC (centres undefined)	7.1	0.9	53.3*	0.5	0.6
CC1=C(C)/C(=N\OS(=O)(=O)c2ccc(C)cc2)C=CC1=O	31.6	0.2	101.1*	0	0.2
CCCCCCC1(C)NC(=S)N(c2ccccc2)N1 (centres undefined)	3.1	1.9	7.3	0.9	3*
O=C(CN1C(=O)NC2(CCSC2)C1=O)NCc1ccccc1 (centres undefined)	0.6	1.1	3.8	1	1
